The species entered for assay [1] is Sus scrofa. The assay is described as follows: Induction of porcine tubulin polymerisation at 2 times MIC for penicillin-resistant Staphylococcus aureus by fluorescence microscopy. Put shortly: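 Polymerisation of mammalian tubulin measured with a commercial tubulin assay kit, read by fluorescence of the kit reporter, with paclitaxel as the positive control for enhanced polymerisation.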

Assay [2] concerns Bacillus subtilis. The assay is described as follows: Inhibition of FtsZ in penicillin-susceptible Bacillus subtilis ATCC 9372 assessed as lowest drug concentration causing inhibition of cell division incubated for 5 hrs by phase-contrast light microscopy. Put shortly:
(§1)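 Cell division inhibition judged from bacterial cell morphology under phase-contrast light microscopy, scored as lowest concentration altering division; penicillin-susceptible strains B. subtilis ATCC9372, E. coli ATCC25922, P. aeruginosa ATCC27853, S. aureus ATCC25923.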

For assay [3], the system named is Staphylococcus aureus. The assay is described as follows: Antibacterial activity against […] Staphylococcus aureus ATCC 29213 incubated for 24 hrs by tube-dilution method. Type of assay: functional. As to conditions: ATCC 29213, 24 h. Put shortly:
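Broth tube-dilution MIC run as NCCLS recommends, against the […] S. aureus strain ATCC29213.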

The test system of assay [4] is Escherichia coli. The assay is described as follows: Antibacterial activity against penicillin-susceptible Escherichia coli ATCC 25922 incubated for 24 hrs by tube-dilution method. The assay is classed as functional. As to conditions: ATCC 25922, 24 h. Put shortly: (§2)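 MIC by tube dilution per NCCLS; B. subtilis ATCC9372, E. coli ATCC25922, P. aeruginosa ATCC27853 and S. aureus ATCC25923 are penicillin-susceptible strains.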

In assay [5] the test system is Streptococcus pyogenes. The assay is described as follows: Antibacterial activity against penicillin-susceptible Streptococcus pyogenes clinical isolates incubated for 24 hrs by tube-dilution method. Type of assay: functional.
For assay [6], the system named is Staphylococcus epidermidis. As to the kind of experiment: Antibacterial activity against penicillin-resistant Staphylococcus epidermidis clinical isolates incubated for 24 hrs by tube-dilution method. Type of assay: functional.
The subject of assay [7] is Staphylococcus aureus. The assay is described as follows: Inhibition of FtsZ in penicillin-susceptible Staphylococcus aureus ATCC 25923 assessed as lowest drug concentration causing inhibition of cell division incubated for 5 hrs by phase-contrast light microscopy. Summed up:
as §1

Assay [8] has as its system Bacillus subtilis. The assay is described as follows: Antibacterial activity against penicillin-susceptible Bacillus subtilis ATCC 9372 incubated for 24 hrs by tube-dilution method. Type of assay: functional. To be noted: ATCC 9372, 24 h. Put shortly: as §2
Assay [9] has as its system Streptococcus pyogenes. The assay is described as follows: Antibacterial activity against penicillin-resistant Streptococcus pyogenes clinical isolates incubated for 24 hrs by tube-dilution method. The assay is classed as functional.
Assay [10] has as its system Escherichia coli. As to the kind of experiment: Inhibition of FtsZ in penicillin-susceptible Escherichia coli ATCC 25922 assessed as lowest drug concentration causing inhibition of cell division incubated for 5 hrs by phase-contrast light microscopy. Summed up:
as §1

For assay [11], the system named is Pseudomonas aeruginosa. As to the kind of experiment: Antibacterial activity against penicillin-susceptible Pseudomonas aeruginosa ATCC 27853 incubated for 24 hrs by tube-dilution method. Type of assay: functional. As to conditions: ATCC 27853, 24 h. Summed up:
as §2

The subject of assay [12] is Staphylococcus aureus. The assay is described as follows: Antibacterial activity against penicillin-resistant Staphylococcus aureus clinical isolates incubated for 24 hrs by tube-dilution method. The assay is classed as functional.
The subject of assay [13] is Pseudomonas aeruginosa. As to the kind of experiment: Inhibition of FtsZ in penicillin-susceptible Pseudomonas aeruginosa ATCC 27853 assessed as lowest drug concentration causing inhibition of cell division incubated for 5 hrs by phase-contrast light microscopy. Put shortly:
as §1

Assay [14] relates to Staphylococcus aureus. The assay is described as follows: Antibacterial activity against penicillin-susceptible Staphylococcus aureus ATCC 25923 incubated for 24 hrs by tube-dilution method. Type of assay: functional. To be noted: ATCC 25923, 24 h. Put shortly: as §2

Values after ≈ are worked out from the molar mass of the structure shown. Active and inactive are the calls of the source. The calls are words filed in the database; no cut-off is given here. Some results are limits rather than exact numbers.

`CSc1ccc2c(c1)c1ccccc1c[n+]2C.[Cl-]`: the outcome in [1] was inactive. In addition, the MIC is 8 µg/mL in [2]; more than 128 µg/mL in assay [3]; more than 128 µg/mL in [4]; 32 µg/mL in [5]; more than 128 µg/mL in assay [6]; 128 µg/mL in [7]. Besides, the MIC in assay [8] is 8 µg/mL; in [9], 32 µg/mL; in assay [10], 128 µg/mL; in assay [11] it was more than 128 µg/mL; in assay [12], 32 µg/mL; in assay [13] it was more than 128 µg/mL. The MIC in [14] was found to be 128 µg/mL.
As to `CCCCc1ccc2c(c1)c1ccccc1c[n+]2C.[Cl-]`, in [1], the result was inactive. The MIC in [2] was 4 µg/mL; in assay [3], more than 128 µg/mL; in assay [4], more than 128 µg/mL; in assay [5], 8 µg/mL; in [6], more than 128 µg/mL; in assay [7] it was 64 µg/mL. Besides, the MIC in assay [8] was 4 µg/mL; in assay [9], 8 µg/mL; in assay [10], 128 µg/mL; in assay [11], more than 128 µg/mL; in [12], 8 µg/mL; in assay [13], more than 128 µg/mL. In addition, in assay [14], the MIC is 64 µg/mL.
Take `C[n+]1cc2ccccc2c2cc(F)ccc21.[Cl-]`: the result in [1] was inactive. Moreover, the MIC in assay [2] is 16 µg/mL; in [3], more than 128 µg/mL; in assay [4] it was more than 128 µg/mL; in [5], 32 µg/mL; in assay [6], more than 128 µg/mL; in assay [7], more than 128 µg/mL. For the same compound, the MIC in assay [8] is 16 µg/mL; in [9] it was 32 µg/mL; in assay [10], more than 128 µg/mL; in assay [11], 128 µg/mL; in [12] it was 32 µg/mL; in [13], 128 µg/mL. In assay [14], the MIC is more than 128 µg/mL.
Take `COc1ccc2c(c1)c1ccccc1c[n+]2C.[Cl-]`: the outcome in assay [1] was inactive. Moreover, the MIC in assay [2] was 8 µg/mL; in assay [3], 128 µg/mL; in assay [4] it was more than 128 µg/mL; in [5], 8 µg/mL; in [6], 64 µg/mL; in [7], more than 128 µg/mL. Besides, the MIC in [8] was 8 µg/mL; in [9], 16 µg/mL; in [10] it was more than 128 µg/mL; in assay [11], more than 128 µg/mL; in assay [12], 8 µg/mL; in assay [13], more than 128 µg/mL. In assay [14], this compound came in with an MIC of more than 128 µg/mL.
For the compound `C[n+]1cc2ccccc2c2cc(Cl)ccc21.[Cl-]`, the outcome in [1] was inactive. Besides, the MIC was 16 µg/mL in assay [2]; more than 128 µg/mL in assay [3]; 128 µg/mL in [4]; 32 µg/mL in assay [5]; more than 128 µg/mL in [6]; more than 128 µg/mL in [7]. Further, the MIC is 16 µg/mL in [8]; 32 µg/mL in assay [9]; 128 µg/mL in assay [10]; more than 128 µg/mL in [11]; 32 µg/mL in assay [12]; more than 128 µg/mL in assay [13]. For the same compound, the MIC in assay [14] was more than 128 µg/mL.
Consider `O=C(O)c1cn(C2CC2)c2cc(N3CCNCC3)c(F)cc2c1=O` [CIPROFLOXACIN], for which the MIC stood at 4 µg/mL (≈ 12.1 µM) in assay [3], 8 µg/mL (≈ 24.1 µM) in assay [8] and 32 µg/mL (≈ 96.6 µM) in [14].
In the case of `C[n+]1cc2ccccc2c2cc(C(F)(F)F)ccc21.[Cl-]`, in [1], the result was inactive. Besides, the MIC in assay [2] was 64 µg/mL; in assay [3] it was more than 128 µg/mL; in [4], more than 128 µg/mL; in [5], 128 µg/mL; in [6], 128 µg/mL; in assay [7] it was 128 µg/mL. In addition, the MIC in assay [8] was 128 µg/mL; in assay [9] it was 128 µg/mL; in [10], more than 128 µg/mL; in assay [11] it was more than 128 µg/mL; in assay [12], 128 µg/mL; in assay [13], more than 128 µg/mL. For the same compound, in assay [14], the MIC turned out to be 128 µg/mL.
With `Cc1onc(-c2ccccc2)c1C(=O)N[C@@H]1C(=O)N2[C@@H]1SC(C)(C)[C@@H]2C(=O)[O-].[Na+]`, the MIC in assay [3] was found to be 128 µg/mL; in assay [4], 128 µg/mL; in assay [5], 1 µg/mL; in [6], 8 µg/mL; in assay [8] it was 8 µg/mL; in assay [9], 2 µg/mL. The MIC in assay [11] was 128 µg/mL; in assay [12] it was more than 128 µg/mL; in assay [14], 8 µg/mL.
On to `C[n+]1cc2c3c(ccc2c2ccc4cc5c(cc4c21)OCO5)OCO3`, for which the MIC in assay [2] was 8 µg/mL; in assay [3] it was 8 µg/mL; in assay [4], more than 128 µg/mL; in assay [5], 8 µg/mL; in assay [6], 64 µg/mL; in [7] it was 8 µg/mL. The MIC in [8] is 8 µg/mL; in assay [9] it was 8 µg/mL; in [10] it was more than 128 µg/mL; in assay [11], more than 128 µg/mL; in assay [12] it was 4 µg/mL; in assay [13] it was more than 128 µg/mL. Besides, the MIC in [14] is 8 µg/mL.
As for `COc1cccc2c3ccccc3c[n+](C)c12.[Cl-]`, in assay [1], the result was inactive. In addition, the MIC in assay [2] is 8 µg/mL; in assay [3] it was more than 128 µg/mL; in assay [4] it was more than 128 µg/mL; in [5], 16 µg/mL; in assay [6], 128 µg/mL; in assay [7], more than 128 µg/mL. The MIC in assay [8] is 8 µg/mL; in [9], 16 µg/mL; in assay [10], more than 128 µg/mL; in assay [11], more than 128 µg/mL; in assay [12] it was 16 µg/mL; in assay [13], more than 128 µg/mL. In assay [14], this compound returned an MIC of more than 128 µg/mL.
As to `C[n+]1cc2ccccc2c2ccccc21.[Cl-]`, in [1], the result was inactive. For the same compound, the MIC in [2] is 16 µg/mL; in [3], more than 128 µg/mL; in assay [4] it was more than 128 µg/mL; in assay [5] it was 32 µg/mL; in [6], more than 128 µg/mL; in [7], more than 128 µg/mL. Also, the MIC in [8] was 16 µg/mL; in assay [9], 32 µg/mL; in assay [10], more than 128 µg/mL; in [11], 128 µg/mL; in assay [12], 32 µg/mL; in assay [13], 128 µg/mL. The compound further displayed an MIC in [14] of more than 128 µg/mL.
For `C[n+]1cc2ccccc2c2cc(C(C)(C)C)ccc21.[Cl-]`, the outcome in [1] was inactive. The MIC in assay [2] was 8 µg/mL; in assay [3], more than 128 µg/mL; in assay [4] it was more than 128 µg/mL; in [5], 16 µg/mL; in [6], 128 µg/mL; in assay [7], 64 µg/mL. Also, the MIC in assay [8] was 8 µg/mL; in assay [9] it was 16 µg/mL; in assay [10], 128 µg/mL; in assay [11], more than 128 µg/mL; in [12], 16 µg/mL; in assay [13], more than 128 µg/mL. This compound displayed an MIC in [14] of 64 µg/mL.
